Active and inactive are the calls of the source. The rule behind the calls is not given here.
Key:
[1] = biological target: 5-hydroxytryptamine receptor 7 (Rattus norvegicus, UniProt P32305); test: Displacement of [3H]5-CT from rat recombinant 5HT7 receptor expressed in HEK293 cells after 60 mins; format: cell-based
Outline: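 Membranes from HEK-293 cells stably expressing rat 5-HT7 incubated 60 min at room temperature with 1 nM [3H]5-CT and increasing test compound; rapid filtration, radioactivity counted. IC50 from nonlinear sigmoidal fits, Ki by Cheng-Prusoff. Means of three experiments in triplicate, SEM; final DMSO ≤0.4%.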

[2] = biological target: 5-hydroxytryptamine receptor 7 (Rattus norvegicus) (UniProt P32305); test: Antagonist activity at rat recombinant 5HT7 receptor expressed in HEK293 cells assessed as decrease of 5-CT-induced increase of cAMP level after 20 mins by competitive immunoassay
[3] = Binding affinity to adrenergic alpha1 receptor
[4] = Drug level in rat plasma at 10 mg/kg, ip after 1 hr; format: ADME, organism-based; set-up: dose 10 mg/kg, route intraperitoneal; conditions: read-out: Drug uptake
Outline: (§1)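 Rats dosed 10 mg/kg intraperitoneally; brain and plasma compound concentrations measured 1 h after dosing.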

Rattus norvegicus = test: Inhibition of 5-CT-induced hypothermia in rat at 10 mg/kg, ip; format: functional, organism-based; set-up: dose 10 mg/kg
Outline: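 Conscious rats given test compound intraperitoneally at 10 mg/kg; antagonism of hypothermia induced by the 5-HT7 agonist 5-CT assessed.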

[5] = Drug level in rat brain at 10 mg/kg, ip after 1 hr; format: ADME, organism-based; set-up: dose 10 mg/kg, route intraperitoneal; conditions: read-out: Drug uptake; outline: as §1
[6] = biological target: 5-hydroxytryptamine receptor 7 (Homo sapiens, UniProt P34969); test: Binding affinity to 5HT7 receptor
5-hydroxytryptamine receptor 7 (Homo sapiens, UniProt P34969), sequence (P34969 whole entry): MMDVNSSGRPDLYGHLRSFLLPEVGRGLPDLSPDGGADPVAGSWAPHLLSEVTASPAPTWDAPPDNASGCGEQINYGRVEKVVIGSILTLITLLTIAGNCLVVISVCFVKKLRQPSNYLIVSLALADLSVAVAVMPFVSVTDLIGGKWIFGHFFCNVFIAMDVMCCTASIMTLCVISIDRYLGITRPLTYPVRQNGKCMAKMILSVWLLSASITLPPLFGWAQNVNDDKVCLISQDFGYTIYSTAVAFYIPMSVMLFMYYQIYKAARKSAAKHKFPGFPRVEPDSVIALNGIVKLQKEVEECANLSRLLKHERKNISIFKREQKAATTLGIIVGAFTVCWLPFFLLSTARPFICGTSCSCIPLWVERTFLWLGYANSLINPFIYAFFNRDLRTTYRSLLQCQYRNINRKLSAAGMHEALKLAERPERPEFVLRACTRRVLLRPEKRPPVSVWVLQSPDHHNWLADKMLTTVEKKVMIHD

5-hydroxytryptamine receptor 7 (Rattus norvegicus, UniProt P32305), sequence (P32305 whole entry): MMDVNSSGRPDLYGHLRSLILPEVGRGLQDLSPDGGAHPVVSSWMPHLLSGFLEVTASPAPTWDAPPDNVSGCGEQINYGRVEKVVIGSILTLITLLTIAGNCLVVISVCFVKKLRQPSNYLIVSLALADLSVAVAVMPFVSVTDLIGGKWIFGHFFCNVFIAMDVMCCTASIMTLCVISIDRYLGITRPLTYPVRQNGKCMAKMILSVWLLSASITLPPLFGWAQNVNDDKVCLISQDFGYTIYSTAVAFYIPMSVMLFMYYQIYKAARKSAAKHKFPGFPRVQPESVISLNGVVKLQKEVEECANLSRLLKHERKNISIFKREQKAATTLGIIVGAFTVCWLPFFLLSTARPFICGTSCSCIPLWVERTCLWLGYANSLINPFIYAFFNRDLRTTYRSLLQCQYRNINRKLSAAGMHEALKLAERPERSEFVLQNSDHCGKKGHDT
5-hydroxytryptamine receptor 7 (Rattus norvegicus), sequence (P32305 whole entry): as above

Compound	Ki [1]	further results
FC(F)(F)c1ccc(-c2cn(Cc3ccccc3)c3c2CNCC3)cc1	0.167 µM	–
Clc1ccccc1Cn1cc(-c2ccccc2)c2c1CCNC2	2.29 µM	–
O=[N+]([O-])c1ccc(-c2cn(Cc3ccccc3)c3c2CNCC3)cc1	0.45 µM	–
Clc1ccc(-c2cn(Cc3ccccc3)c3c2CNCC3)c(Cl)c1	2.07 µM	–
FC(F)(F)Oc1ccc(-c2cn(Cc3ccccc3)c3c2CNCC3)cc1	10 µM	–
Clc1ccc(-c2cn(Cc3ccccc3)c3c2CNCC3)cc1	0.107 µM	pKb [2]: 7.2
CC(C)(C)c1ccc(-c2cn(Cc3ccccc3)c3c2CNCC3)cc1	10 µM	–
Oc1ccc(-c2cn(Cc3ccccc3)c3c2CNCC3)cc1	10 µM	–
Clc1ccc(-c2cn(Cc3cccc(Cl)c3)c3c2CNCC3)cc1	0.533 µM	–
Clc1ccc(Cn2cc(-c3ccccc3)c3c2CCNC3)cc1	0.753 µM	–
c1ccc(Cn2cc(-c3ccccc3)c3c2CCNC3)cc1	0.22 µM	pKb [2]: 6.7
Clc1ccc(-c2cn(Cc3ccccc3)c3c2CNCC3)cc1Cl	4.47 µM	–
Fc1ccc(-c2cn(Cc3ccccc3)c3c2CNCC3)cc1	0.045 µM	–
CC(C)N1CCc2c(c(-c3ccc(Cl)cc3)cn2Cc2ccccc2)C1	0.37 µM	–
Clc1cccc(-c2cn(Cc3ccccc3)c3c2CNCC3)c1	10 µM	–
COc1ccc(-c2cn(Cc3ccccc3)c3c2CNCC3)cc1	0.29 µM	–
CN1CCc2c(c(-c3ccc(Cl)cc3)cn2Cc2ccccc2)C1	0.036 µM	–
Cc1ccc(-c2cn(Cc3ccccc3)c3c2CNCC3)cc1	0.035 µM	Activity [3]: 5 nM; concentration at 1 h [4]: 3 µM; Activity (Rattus norvegicus): Active; concentration at 1 h [5]: 27 µM; pKb [2]: 7.6
CCN1CCc2c(c(-c3ccc(Cl)cc3)cn2Cc2ccccc2)C1	0.25 µM	–
Fc1cccc(-c2cn(Cc3ccccc3)c3c2CNCC3)c1	2.73 µM	–
Clc1cccc(Cn2cc(-c3ccccc3)c3c2CCNC3)c1	6.6 µM	–
Clc1ccc(-c2nn(Cc3ccccc3)c3c2CNCC3)cc1	–	Ki [6]: 0.014 µM
